Test results taken from paper PMC9165588 (European journal of medicinal chemistry, 2022).
pEC50, pIC50: −log10 of the molar value. Entries after “also recorded” stand apart in the source; their conditions may differ. Structures can show the parent of a compound that is named as a salt.

Legend:
[1] = biological target: T1, HAT domain (1195-1673) of human p300 (Homo sapiens, UniProt Q09472); assay: p300 HAT inhibition assay; type: biochemical; conditions: for inhibition at 10 µM: read-out: inhibition of p300 HAT at 10 μM; for inhibitory activity against p300 HAT (in words): initial screen at 10 μM
T1 sequence (Q09472 1195-1673): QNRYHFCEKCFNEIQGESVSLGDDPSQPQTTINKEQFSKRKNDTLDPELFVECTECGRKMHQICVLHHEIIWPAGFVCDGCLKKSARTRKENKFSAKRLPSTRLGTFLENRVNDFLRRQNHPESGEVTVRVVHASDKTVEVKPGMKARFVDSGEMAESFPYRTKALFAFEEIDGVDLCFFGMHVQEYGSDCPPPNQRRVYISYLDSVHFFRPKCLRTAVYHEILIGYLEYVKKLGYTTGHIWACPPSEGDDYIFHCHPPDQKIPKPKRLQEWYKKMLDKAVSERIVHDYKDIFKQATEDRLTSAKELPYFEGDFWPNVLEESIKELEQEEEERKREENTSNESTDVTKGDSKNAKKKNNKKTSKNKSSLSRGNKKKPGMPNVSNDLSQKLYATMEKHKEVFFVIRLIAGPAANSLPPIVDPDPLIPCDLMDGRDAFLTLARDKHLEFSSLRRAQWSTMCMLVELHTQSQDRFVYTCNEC

[2] = test system: MDA-PANC-28; conditions: read-out: Antiproliferative activity EC50; cited from earlier work
[3] = test system: PANC-1; conditions: read-out: Antiproliferative activity EC50; cited from earlier work
[4] = biological target: T2, binding between p300 HAT and histone H4 (Homo sapiens, UniProt Q09472); assay: ALPHA assay of p300 HAT-histone H4 peptide binding
T2 sequence (Q09472 1195-1673): T1 sequence (Q09472 1195-1673)

[5] = test system: MCF-7; conditions: read-out: Antiproliferative activity EC50; cited from earlier work
[6] = test system: Kasumi-1 leukemia cells; assay: Western blot of cellular histone H3 lysine acetylation; type: cell-based, human; conditions: Kasumi-1 cells, 12h, 5 and 10 μM
Outline: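 Kasumi-1 cells (10⁶ per well) were exposed to test compound at various concentrations for 12 h. Total histones were extracted with a kit, and 2 μg protein was resolved by SDS-PAGE and transferred to PVDF. Blots were probed with antibodies to H3K9Ac, H3K18Ac, H3K27Ac and total H3, then an anti-rabbit IgG secondary.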

[7] = biological target: T3, LSD1 (Homo sapiens, UniProt O60341); assay: LSD1 inhibition; type: biochemical
[8] = biological target: PCAF (Homo sapiens, UniProt Q92831); assay: PCAF HAT inhibition assay; type: biochemical
PCAF, sequence (Q92831 whole entry): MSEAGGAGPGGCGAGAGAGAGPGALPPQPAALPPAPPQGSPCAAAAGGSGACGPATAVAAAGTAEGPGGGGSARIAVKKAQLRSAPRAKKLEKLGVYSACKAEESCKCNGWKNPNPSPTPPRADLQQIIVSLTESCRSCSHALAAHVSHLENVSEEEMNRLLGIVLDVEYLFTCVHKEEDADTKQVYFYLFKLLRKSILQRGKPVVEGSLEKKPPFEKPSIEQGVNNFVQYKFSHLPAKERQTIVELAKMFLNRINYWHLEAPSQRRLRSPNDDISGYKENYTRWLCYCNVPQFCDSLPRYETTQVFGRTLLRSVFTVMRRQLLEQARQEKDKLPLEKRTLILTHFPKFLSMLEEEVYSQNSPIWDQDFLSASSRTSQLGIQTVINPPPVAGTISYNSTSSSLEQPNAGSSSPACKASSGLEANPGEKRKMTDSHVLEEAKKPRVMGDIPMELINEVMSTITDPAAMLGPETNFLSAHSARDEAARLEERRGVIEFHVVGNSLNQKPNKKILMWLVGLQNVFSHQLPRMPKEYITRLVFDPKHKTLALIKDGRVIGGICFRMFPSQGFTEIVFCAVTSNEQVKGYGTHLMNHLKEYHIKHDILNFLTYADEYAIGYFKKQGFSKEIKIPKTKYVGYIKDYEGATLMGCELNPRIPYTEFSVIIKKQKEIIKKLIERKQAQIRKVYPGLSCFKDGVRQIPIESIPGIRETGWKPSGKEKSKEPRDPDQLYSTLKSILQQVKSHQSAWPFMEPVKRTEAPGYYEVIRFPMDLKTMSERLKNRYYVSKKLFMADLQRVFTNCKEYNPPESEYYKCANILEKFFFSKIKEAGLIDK
Outline: (§1)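 Radiometric acetyltransfer assay. HAT enzyme (10 nM) was preincubated with test compound for 10 min at 25 °C in 50 mM phosphate buffer, pH 7.0, with 0.01% Brij-35. After 30 min at 25 °C, stopped with 6 N formic acid. Spotted on P81 paper, washed 3× in 50 mM NaHCO₃, scintillation counted.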

[9] = biological target: Myst3 (Homo sapiens, UniProt Q92794); assay: Myst3 HAT inhibition assay; type: biochemical
Myst3, sequence (Q92794 whole entry): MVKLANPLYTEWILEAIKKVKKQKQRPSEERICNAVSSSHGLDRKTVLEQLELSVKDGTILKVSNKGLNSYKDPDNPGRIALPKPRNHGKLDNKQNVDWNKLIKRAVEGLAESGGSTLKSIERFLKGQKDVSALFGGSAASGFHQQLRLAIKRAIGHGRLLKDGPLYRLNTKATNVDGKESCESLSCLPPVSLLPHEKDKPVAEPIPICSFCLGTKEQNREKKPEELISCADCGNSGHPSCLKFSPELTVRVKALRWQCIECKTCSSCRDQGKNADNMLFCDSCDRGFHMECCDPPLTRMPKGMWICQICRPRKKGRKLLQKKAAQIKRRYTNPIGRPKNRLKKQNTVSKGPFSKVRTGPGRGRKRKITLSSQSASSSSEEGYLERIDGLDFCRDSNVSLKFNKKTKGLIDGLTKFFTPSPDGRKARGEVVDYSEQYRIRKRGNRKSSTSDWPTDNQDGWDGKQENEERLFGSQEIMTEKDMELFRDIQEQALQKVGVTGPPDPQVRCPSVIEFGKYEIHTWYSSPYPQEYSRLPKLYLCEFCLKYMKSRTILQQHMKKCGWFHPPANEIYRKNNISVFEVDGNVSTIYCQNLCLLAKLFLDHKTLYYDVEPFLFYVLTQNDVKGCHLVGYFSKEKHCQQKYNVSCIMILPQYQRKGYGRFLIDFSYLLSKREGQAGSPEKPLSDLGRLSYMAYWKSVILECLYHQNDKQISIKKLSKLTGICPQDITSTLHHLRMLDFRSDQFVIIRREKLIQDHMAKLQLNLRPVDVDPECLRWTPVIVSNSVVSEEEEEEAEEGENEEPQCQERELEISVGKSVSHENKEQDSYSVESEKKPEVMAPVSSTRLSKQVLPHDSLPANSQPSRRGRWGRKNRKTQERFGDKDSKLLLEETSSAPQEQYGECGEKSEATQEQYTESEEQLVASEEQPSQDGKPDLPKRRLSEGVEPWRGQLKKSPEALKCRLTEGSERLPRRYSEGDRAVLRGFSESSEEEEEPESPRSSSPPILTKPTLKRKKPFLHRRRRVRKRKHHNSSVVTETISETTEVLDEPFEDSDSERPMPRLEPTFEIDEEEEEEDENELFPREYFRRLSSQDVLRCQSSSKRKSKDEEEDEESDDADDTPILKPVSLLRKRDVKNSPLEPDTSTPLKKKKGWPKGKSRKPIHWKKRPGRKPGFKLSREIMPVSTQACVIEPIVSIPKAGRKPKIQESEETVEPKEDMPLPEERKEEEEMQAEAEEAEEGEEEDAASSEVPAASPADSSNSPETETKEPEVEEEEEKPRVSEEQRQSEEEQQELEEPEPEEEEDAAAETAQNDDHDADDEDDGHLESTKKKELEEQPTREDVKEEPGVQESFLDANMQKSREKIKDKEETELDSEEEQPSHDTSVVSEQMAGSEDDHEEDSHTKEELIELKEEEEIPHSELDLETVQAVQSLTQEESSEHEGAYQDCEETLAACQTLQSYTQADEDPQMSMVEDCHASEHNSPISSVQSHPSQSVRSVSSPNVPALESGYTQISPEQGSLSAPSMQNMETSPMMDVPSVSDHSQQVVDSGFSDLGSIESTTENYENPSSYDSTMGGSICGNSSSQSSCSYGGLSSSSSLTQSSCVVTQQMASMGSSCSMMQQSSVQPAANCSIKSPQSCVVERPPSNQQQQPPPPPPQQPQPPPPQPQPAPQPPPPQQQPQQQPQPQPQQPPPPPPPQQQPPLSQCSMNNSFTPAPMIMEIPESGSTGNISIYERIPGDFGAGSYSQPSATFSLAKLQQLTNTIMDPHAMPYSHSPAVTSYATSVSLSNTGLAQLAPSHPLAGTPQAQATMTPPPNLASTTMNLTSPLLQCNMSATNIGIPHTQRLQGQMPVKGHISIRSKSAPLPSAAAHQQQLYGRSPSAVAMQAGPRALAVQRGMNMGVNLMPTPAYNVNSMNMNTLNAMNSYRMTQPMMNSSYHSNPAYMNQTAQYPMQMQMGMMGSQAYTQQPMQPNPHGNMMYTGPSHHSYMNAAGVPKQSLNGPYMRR
Outline: as §1

[10] = biological target: T3, LSD1; conditions: read-out: IC50 against LSD1; cited from earlier work

With `c1cc(-c2ccc(-c3ncc(OCC4CCNCC4)nc3-c3ccc(-c4ccncc4)cc3)cc2)ccn1` [Compound 31, 5-(Piperidin-4-ylmethoxy)-2,3-bis(4-(pyridin-4-yl)phenyl)pyrazine hydrochloride] the inhibition at 10 µM [1] was 37 to 39%.

In the case of `CNCCOc1cnc(-c2ccc(Br)cc2)c(-c2ccc(Br)cc2)n1` [Compound 9, 2-((5,6-bis(4-bromophenyl)pyrazin-2-yl)oxy)-N-methylethan-1-amine hydrochloride], the “inhibitory activity against p300 HAT (in words)” value (“inhibitory activity” below) [1] was “weak inhibitors”.

For `CNC(=O)Nc1ccc2c(c1)CC[C@@]21OC(=O)N(CC(=O)N(Cc2ccc(F)cc2)[C@@H](C)C(F)(F)F)C1=O` [Compound A-485], the pEC50 [2] is listed as under 4.52, the pEC50 [3] is listed as under 4.52 and the “effect on p300 HAT-histone H4 binding (in words)” value (“effect” for short) [4] is listed as “not significantly inhibited; also recorded: did not affect the p300 HAT-histone H4 interaction”. For the same molecule, the pEC50 [5] was under 4.52.

With `c1cc(-c2ccc(-c3ncc(OCC4CCNCC4)nc3-c3ccc(-c4ccoc4)cc3)cc2)co1` [Compound 29, 2,3-bis(4-(Furan-3-yl)phenyl)-5-(piperidin-4-ylmethoxy)pyrazine hydrochloride] the “acetylation of H3K9 in cells” value [6] was “almost depleted”, the “acetylation of H3K18 in cells” value [6] was “significantly inhibited” and the “acetylation of H3K27 in cells” value [6] was “almost depleted”. The “mode of inhibition against cofactor Ac-CoA” value ([1]; IC50 versus Ac-CoA 1 - 50 μM) was “likely non-competitive against the enzyme cofactor Ac-CoA”, the “mode of inhibition against substrate histone” value ([1]; IC50 versus histone peptide 2 - 100 μM) was “competitive against the substrate histone” and the “more activity against p300 HAT than initial lead compound 3” value ([1]; relative to compound 3) was over 4 ×. For the same molecule, the “inhibition of LSD1 activity at 100 μM (in words)” value [7] was “did not significantly inhibit”, the “inhibition of PCAF activity at 100 μM (in words)” value [8] was “did not significantly inhibit” and the “inhibition of Myst3 activity at 100 μM (in words)” value [9] was “did not significantly inhibit”. For the same molecule, the “effect” value [4] was “can dose-dependently disrupt the binding”.

For `Cc1ccc(-c2ncc(OCC3CCNCC3)cc2-c2ccc(CO)cc2)cc1` [Compound 2], the pIC50 [10] is given as under 4.00.

For `Brc1ccc(-c2ncc(OCC3CCNCC3)nc2-c2ccc(Br)cc2)cc1` [Compound 3], the pIC50 [10] is listed as 4.28 and the “effect” value [4] is listed as “can dose-dependently disrupt the binding”.

With `N#Cc1ccc(-c2nc(OCC3CCNCC3)cnc2-c2ccc(Br)cc2)cc1` [Compound 22] the “inhibitory activity” value [1] was “failed to improve the inhibitory activity”.

Work on `c1ccc(-c2ccc(-c3ncc(OCC4CCNCC4)nc3-c3ccc(-c4ccccn4)cc3)cc2)nc1` [Compound 30, 5-(Piperidin-4-ylmethoxy)-2,3-bis(4-(pyridin-2-yl)phenyl)pyrazine hydrochloride] yielded an inhibition at 10 µM [1] of 37 to 39%.

For `NCc1ccc(-c2ncc(OCC3CCNCC3)nc2-c2ccc(CN)cc2)cc1` [Compound 27, ((5-(Piperidin-4-ylmethoxy)pyrazine-2,3-diyl)bis(4,1-phenylene))dimethanamine Hydrochloride], the “acetylation of H3K9 in cells” value [6] was “dose-dependently inhibit”, the “acetylation of H3K18 in cells” value [6] was “not significantly affected” and the “acetylation of H3K27 in cells” value [6] was “dose-dependently inhibit”. For the same molecule, the “activity enhancement against p300 HAT compared to compound 3” value ([1]; relative to compound 3) was ~ 2 fold.

With `CC(=O)NCCOc1cnc(-c2ccc(Br)cc2)c(-c2ccc(Br)cc2)n1` [Compound 10, N-(2-((5,6-bis(4-bromophenyl)pyrazin-2-yl)oxy)ethyl)acetamide hydrochloride] the “inhibitory activity” value [1] was “inactive”.

For `NCCOc1cnc(-c2ccc(Br)cc2)c(-c2ccc(Br)cc2)n1` [Compound 8, 2-((5,6-bis(4-bromophenyl)pyrazin-2-yl)oxy)ethan-1-amine hydrochloride], the “inhibitory activity” value [1] was “weak inhibitors”.

With `NCCCOc1cnc(-c2ccc(Br)cc2)c(-c2ccc(Br)cc2)n1` [Compound 6, 3-((5,6-bis(4-bromophenyl)pyrazin-2-yl)oxy)propan-1-amine hydrochloride] the “acetylation of H3K9 in cells” value [6] was “did not significantly reduce”, the “acetylation of H3K18 in cells” value [6] was “did not significantly reduce” and the “acetylation of H3K27 in cells” value [6] was “did not significantly reduce”. For the same molecule, the “effect” value [4] was “not significantly inhibited” and the “disruption of p300 HAT-histone H4 binding at 100 μM (in words)” value ([4]; 100 μM) was “did not significantly disrupt the binding”.

For `c1ccc(-c2cc(OCC3CCNCC3)cnc2-c2ccccc2)cc1` [Compound 1, 5,6-diphenyl-3-(piperidin-4-ylmethoxy)pyridine], the pIC50 [10] is listed as under 4.00.

With `N#Cc1ccc(-c2ncc(OCC3CCNCC3)nc2-c2ccc(Br)cc2)cc1` [Compound 23] the “inhibitory activity” value [1] was “failed to improve the inhibitory activity”.
